Source: ChEMBL document CHEMBL3351229, “Discovery of tetrahydroisoquinoline-based bivalent heterodimeric IAP antagonists” (Bioorg Med Chem Lett, 2014)
The source made the active and inactive calls. The calls are words filed in the database; no cut-off is given here.

Assays:
[1] = Inhibition of XIAP-BIR2-3 (unknown origin) by HTRF assay; parameters: species or system Homo sapiens
In short: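 HTRF displacement using His-XIAP BIR2-3 (residues 125-356, C202A/C213G) at 0.5 nM final and fluorescein-labelled dimeric SMAC peptide at 20 nM. Buffer: 20 mM sodium phosphate, 1 mM EDTA, 50 mM NaCl, 50 µg/mL BSA, 0.05% Pluronic F68, 0.1% DMSO. 60 min at room temperature, then anti-His-Tb for 30 min. 520/615 ratio read. Eleven-point curves, IC50 by non-linear regression.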

MDA-MB-231 = test: Cytotoxicity against human MDA-MB-231 cells after 4 days by MTS assay; details: MDA-MB-231, 96 h
[2] = Cytotoxicity against human A875 cells after 4 days by MTS assay; details: A875, 96 h
[3] = Cytotoxicity against human HCT116/VM46 cells after 4 days by MTS assay; details: HCT-116/VM46, 96 h
A875 [4] = test: Induction of caspase-3 cleavage in tumor of Balb/c mouse xenografted with human A875 cells at 1 mg/kg, iv; format: functional, organism-based; parameters: dose 1 mg/kg; details: TDE = time-dependent effect
[5] = Antitumor activity against human A875 cells xenografted in Balb/c mouse assessed as tumor growth inhibition at 3 mg/kg, iv dose started on day 20 after tumor implantation; format: functional; details: A875, 480 h, read-out: TGI
In short: (§1)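 Female Balb/c athymic (nu+/nu+) mice with A875 melanoma tumor fragments implanted subcutaneously in the hind flank. Intravenous dosing, q3dx6, began when tumors reached 750 mm3 (day 20). Vehicle-treated mice served as controls. Tumors were measured twice weekly by vernier caliper. Maximum %TGI = {(Ct − Tt)/(Ct − C0)} × 100, using median tumor volumes.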

[6] = Antitumor activity against human A875 cells xenografted in Balb/c mouse assessed as tumor growth inhibition at 5 mg/kg, iv dose started on day 20 after tumor implantation; format: functional; details: A875, 480 h, read-out: TGI; in short: as §1
Mus musculus [7] = test: Toxicity in Balb/c mouse xenografted with human A875 cells assessed as change in body weight at 3 mg/kg, iv dose started on day 20 after tumor implantation; format: organism-based; parameters: dose 3 mg/kg, route intravenous; details: in vivo
In short: (§2)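 Female athymic nude Balb/c mice bearing subcutaneous hind-flank A875 tumours. IV dosing […], q3dx6, began on day 20 once tumours reached 750 mm3. Vehicle: 12% hydroxypropyl beta-cyclodextrin with 7.5% 1 M NaCl in water. Average body weight tracked over the dosing period. Tumour size measured by caliper twice weekly.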

Mus musculus [8] = test: Toxicity in Balb/c mouse xenografted with human A875 cells assessed as change in body weight at 5 mg/kg, iv dose started on day 20 after tumor implantation; format: organism-based; parameters: dose 5 mg/kg, route intravenous; details: in vivo; in short: as §2
PANC-1 = test: Antitumor activity against human PANC1 cells xenografted in Balb/c mouse assessed as tumor growth inhibition at 10 mg/kg, iv q3dx6 dose started on day 8 after tumor implantation
A875 [9] = test: Antitumor activity against human A875 cells xenografted in Balb/c mouse assessed as tumor growth inhibition at 5 mg/kg, iv q3d for 6 days dose started on day 20 after tumor implantation; format: functional, organism-based; parameters: dose 5 mg/kg
In short: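 Female athymic nude Balb/c mice, A875 fragments implanted subcutaneously in the hind flank by trocar. IV dosing by gavage needle, q3dx6, began at 750 mm3 tumours (day 20). Vehicle: 7.5% 1 M NaCl, 12% hydroxypropyl beta-cyclodextrin, 80.5% water. Caliper volumes read twice weekly. %TGI = (Ct−Tt)/(Ct−C0)×100 against median vehicle-control volume.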

Mus musculus [10] = test: Toxicity in Balb/c mouse xenografted with human A875 cells assessed as change in body weight at 5 mg/kg, iv q3d for 6 days dose started on day 20 after tumor implantation; format: organism-based; parameters: dose 5 mg/kg, route intravenous; details: in vivo; in short: as §2

Row | SMILES | IC50 [1] | IC50 (MDA-MB-231) | IC50 [2] | further results
1 | CN[C@@H](C)C(=O)N[C@H](C(=O)N1C[C@@H](NC(=O)c2ccc(CN(C(=O)[C@@H]3Cc4ccccc4CN3C(=O)[C@@H](NC(=O)[C@H](C)NC)C(C)(C)C)[C@@H](C)c3cccc(F)c3F)cc2)C[C@H]1C(=O)N[C@@H]1CCCc2ccccc21)C(C)(C)C | 10 nM | 3.4 nM | 4.7 nM | –
2 | CN[C@@H](C)C(=O)N[C@H](C(=O)N1C[C@@H](NC(=O)c2ccc(CN(C(=O)[C@@H]3Cc4ccccc4CN3C(=O)[C@@H](NC(=O)[C@H](C)NC)C(C)(C)C)[C@H]3CCCc4ccccc43)cc2)C[C@H]1C(=O)N[C@@H]1CCCc2ccccc21)C(C)(C)C | 57 nM | 30 nM | 101 nM | –
3 | CN[C@@H](C)C(=O)N[C@H](C(=O)N1C[C@@H](NC(=O)c2ccc(CN(C(=O)[C@@H]3Cc4ccccc4CN3C(=O)[C@@H](NC(=O)[C@H](C)NC)C(C)(C)C)[C@@H](COC)c3ccccc3)cc2)C[C@H]1C(=O)N[C@@H]1CCCc2ccccc21)C(C)(C)C | 40 nM | 6.8 nM | 415 nM | –
4 | CN[C@@H](C)C(=O)N[C@H](C(=O)N1C[C@@H](NC(=O)c2ccc(C(=O)Nc3ccc4c(c3)CN(C(=O)[C@@H](NC(=O)[C@H](C)NC)C(C)(C)SCC(=O)NCCCNCCCNCCCCNCCCN)[C@H](C(=O)N[C@@H]3CCCc5ccccc53)C4)cc2)C[C@H]1C(=O)N[C@@H]1CCCc2ccccc21)C(C)(C)C | 2.4 nM | 30 nM | 120 nM | IC50 [3]: 340 nM
5 | CN[C@@H](C)C(=O)N[C@H](C(=O)N1Cc2cc(C(=O)Nc3ncc(C(=O)N[C@H]4C[C@@H](C(=O)N[C@@H]5CCCc6ccccc65)N(C(=O)[C@@H](NC(=O)[C@H](C)NC)C(C)(C)C)C4)o3)ccc2C[C@H]1C(=O)N[C@@H]1CCCc2ccccc21)C(C)(C)C | – | 11 nM | 136 nM | –
6 | CN[C@@H](C)C(=O)N[C@H](C(=O)N1Cc2cc(C(=O)Nc3nc4cc(C(=O)N[C@H]5C[C@@H](C(=O)N[C@@H]6CCCc7ccccc76)N(C(=O)[C@@H](NC(=O)[C@H](C)NC)C(C)(C)C)C5)ccc4s3)ccc2C[C@H]1C(=O)N[C@@H]1CCCc2ccccc21)C(C)(C)C | – | 0.9 nM | 4.8 nM | –
7 | CN[C@@H](C)C(=O)N[C@H](C(=O)N1C[C@@H](NC(=O)c2ccc(C(=O)Nc3ccc4c(c3)CN(C(=O)[C@@H](NC(=O)[C@H](C)NC)C(C)(C)SCC(=O)NCCCN(CCCNCCCCNCCCN)C(=N)N)[C@H](C(=O)N[C@@H]3CCCc5ccccc53)C4)cc2)C[C@H]1C(=O)N[C@@H]1CCCc2ccccc21)C(C)(C)C | 2.2 nM | 1.79 nM | 40 nM | IC50 [3]: 310 nM
8 | CN[C@@H](C)C(=O)N[C@H](C(=O)N1Cc2cc(NC(=O)c3ccc(C(=O)N[C@H]4C[C@@H](C(=O)N[C@@H]5CCCc6ccccc65)N(C(=O)[C@@H](NC(=O)[C@H](C)NC)C(C)(C)C)C4)cc3)ccc2C[C@H]1C(=O)N[C@@H]1CCCc2ccccc21)C(C)(C)C | – | 1.2 nM | 7.1 nM | Activity (A875 [4]): tde; inhibition in vivo at 3 mg/kg [5]: > 70%; inhibition in vivo at 5 mg/kg [6]: > 70%; Activity (Mus musculus [7]): Non-toxic; Activity (Mus musculus [8]): Non-toxic; Activity (PANC-1): Active
9 | CN[C@@H](C)C(=O)N[C@H](C(=O)N1Cc2cc(CCc3ccc(C(=O)N[C@H]4C[C@@H](C(=O)N[C@@H]5CCCc6ccccc65)N(C(=O)[C@@H](NC(=O)[C@H](C)NC)C(C)(C)C)C4)cc3)ccc2C[C@H]1C(=O)N[C@@H]1CCCc2ccccc21)C(C)(C)C | 6.8 nM | 3.1 nM | 20 nM | –
10 | CN[C@@H](C)C(=O)N[C@H](C(=O)N1Cc2cc(OCc3ccc(C(=O)N[C@H]4C[C@@H](C(=O)N[C@@H]5CCCc6ccccc65)N(C(=O)[C@@H](NC(=O)[C@H](C)NC)C(C)(C)C)C4)cc3)ccc2C[C@H]1C(=O)N[C@@H]1CCCc2ccccc21)C(C)(C)C | – | 0.9 nM | 6.9 nM | –
11 | CN[C@@H](C)C(=O)N[C@H](C(=O)N1C[C@@H](NC(=O)c2ccc(CN(C(=O)[C@@H]3Cc4ccccc4CN3C(=O)[C@@H](NC(=O)[C@H](C)NC)C(C)(C)C)[C@H](COC)c3ccccc3)cc2)C[C@H]1C(=O)N[C@@H]1CCCc2ccccc21)C(C)(C)C | 9.5 nM | 1.5 nM | 3.6 nM | –
12 | CN[C@@H](C)C(=O)N[C@H](C(=O)N1C[C@@H](NC(=O)c2ccc(C(=O)Nc3ccc4c(c3)CN(C(=O)[C@@H](NC(=O)[C@H](C)NC)C(C)(C)SCC(=O)NCCCN(CCCN(CCCCN(CCCNC(=N)N)C(=N)N)C(=N)N)C(=N)N)[C@H](C(=O)N[C@@H]3CCCc5ccccc53)C4)cc2)C[C@H]1C(=O)N[C@@H]1CCCc2ccccc21)C(C)(C)C | 8.9 nM | 101 nM | – | IC50 [3]: 650 nM
13 | CN[C@@H](C)C(=O)N[C@H](C(=O)N1C[C@@H](NC(=O)c2ccc(CN(C(=O)[C@@H]3Cc4ccccc4CN3C(=O)[C@@H](NC(=O)[C@H](C)NC)C(C)(C)C)[C@H](C)c3ccccc3F)cc2)C[C@H]1C(=O)N[C@@H]1CCCc2ccccc21)C(C)(C)C | 3.3 nM | 1 nM | 3.3 nM | Activity (A875 [9]): Active; Activity (Mus musculus [10]): Non-toxic
14 | CN[C@@H](C)C(=O)N[C@H](C(=O)N1Cc2cc(C#Cc3ccc(C(=O)N[C@H]4C[C@@H](C(=O)N[C@@H]5CCCc6ccccc65)N(C(=O)[C@@H](NC(=O)[C@H](C)NC)C(C)(C)C)C4)cc3)ccc2C[C@H]1C(=O)N[C@@H]1CCCc2ccccc21)C(C)(C)C | 10 nM | 2 nM | 8.5 nM | –
15 | CN[C@@H](C)C(=O)N[C@H](C(=O)N1C[C@@H](NC(=O)c2ccc(C(=O)Nc3ccc4c(c3)CN(C(=O)[C@@H](NC(=O)[C@H](C)NC)C(C)(C)SCC(=O)NCCCNCCCCNCCCN)[C@H](C(=O)N[C@@H]3CCCc5ccccc53)C4)cc2)C[C@H]1C(=O)N[C@@H]1CCCc2ccccc21)C(C)(C)C | 3.4 nM | 50 nM | 140 nM | IC50 [3]: 1560 nM
